Results from different studies.
Lines come from different studies, so protocols differ.
IDE: Insulin-degrading enzyme (IDE, Homo sapiens, UniProt P14735)
Tumor necrosis factor receptor superfamily member 9: Tumor necrosis factor receptor superfamily member 9 (Homo sapiens, UniProt Q07011)

| Compound | target | observed | mode | technique | notes | measurement | result |
| --- | --- | --- | --- | --- | --- | --- | --- |
| c1cncc(-c2cccc(Nc3nccc(NC4CCCCC4)n3)c2)c1 | Tyrosine-protein kinase JAK3, JH1 (JAK3, Homo sapiens, UniProt P52333) | binding | – | competition with immobilised ligand | – | Kd | 1300 nM |
| CCCCCCN(CC(=O)O)CC(=O)N[C@@H](Cc1c[nH]cn1)C(=O)OC | IDE | enzyme activity | inhibitor | fluorescence | – | IC50 | 400 nM |
| CC(C)C[C@H](NC(=O)[C@H](Cc1ccccc1)NC(=O)[C@H](Cc1ccc(O)cc1)NC(=O)CNC(=O)[C@H](CCCNC(=N)N)NC(=O)[C@H](CO)NC(=O)[C@H](CCC(N)=O)NC(=O)[C@H](CO)NC(=O)[C@H](C)NC(=O)[C@H](Cc1ccccc1)NC(=O)[C@@H]1CCCN1C(=O)[C@H](CO)NC(=O)[C@H](CCC(N)=O)NC(=O)[C@H](Cc1ccccc1)NC(=O)[C@H](CCC(=O)O)NC(=O)[C@H](CCC(=O)O)NC(=O)[C@H](CC(=O)O)NC(=O)[C@@H](NC(=O)[C@H](CCCNC(=N)N)NC(=O)[C@@H](N)Cc1ccccc1)C(C)C)C(=O)N[C@@H](Cc1ccccc1)C(=O)N[C@@H](CCCNC(=N)N)C(=O)N1CCC[C@H]1C(=O)N[C@@H](CCCNC(=N)N)C(=O)N[C@@H](CC(N)=O)C(N)=O | Neuromedin-U receptor 2 (NMUR2, Homo sapiens, UniProt Q9GZQ4) | inositol phosphate | agonist | TR-FRET | – | EC50 | 0.17 nM |
| COC(=O)[C@H](Cc1c[nH]cn1)NC(=O)CN(CCCc1ccccc1)CC(=O)O | IDE | enzyme activity | inhibitor | fluorescence | – | IC50 | 1000 nM |
| CCCC[C@@H]1NC(=O)[C@H](Cc2ccc(O)cc2)NC(=O)[C@@H]2CCCN2C(=O)[C@H](CC(=O)O)NC(=O)[C@H](C)NC(=O)[C@H](Cc2ccccc2)NC(=O)[C@@H]2CSCCC(=O)N3CN(CN(C3)C(=O)CCSC[C@@H](C(=O)N[C@@H](C)C(N)=O)NC1=O)C(=O)CCSC[C@H](NC(C)=O)C(=O)N[C@@H](CC(C)(C)C)C(=O)N1CCC[C@H]1C(=O)N[C@@H](CCC(=O)O)C(=O)N[C@H](CCCCNC(=O)CCc1cn(CC(=O)N[C@H]3CSCCC(=O)N4CN5CN(C4)C(=O)CCSC[C@H](NC(=O)[C@@H](CC(=O)O)NC(=O)[C@H](Cc4cccc6ccccc46)NC(=O)[C@@H]4CCCN4C3=O)C(=O)N[C@@H](CCSC)C(=O)N[C@@H](CCCCNC(=N)N)C(=O)N[C@@H](CC(=O)O)C(=O)N[C@@H](Cc3c[nH]c4ccccc34)C(=O)N[C@@H](CO)C(=O)N[C@@H]([C@@H](C)O)C(=O)N3CCC[C@H]3C(=O)N3C[C@H](O)C[C@H]3C(=O)N[C@@H](Cc3c[nH]c4ccccc34)C(=O)N[C@H](C(N)=O)CSCCC5=O)nn1)C(=O)N1CCC[C@H]1C(=O)N[C@@H](Cc1ccc(O)cc1)C(=O)N2 | Tumor necrosis factor receptor superfamily member 9 | binding | – | SPR | – | Kd | 9 nM |
| COC(=O)[C@H](Cc1c[nH]cn1)NC(=O)CN(CC(=O)O)Cc1ccc(F)cc1 | IDE | enzyme activity | inhibitor | fluorescence | – | IC50 | 2500 nM |
| CN1CCN(c2ccc(Nc3ncc4cc(C#N)c(=O)n(C5CCCC5)c4n3)cc2)CC1 | Serine/threonine-protein kinase 4 (STK4, Homo sapiens, UniProt Q13043) | enzyme activity | inhibitor | – | – | IC50 | 7070 nM |
| CNC(=O)c1cc2c(Oc3ccc(NC(=O)C4(C(=O)Nc5ccc(F)cc5)CC4)cc3)ccnc2cc1OC | Hepatocyte growth factor receptor (MET, Homo sapiens, UniProt P08581, Y1230D) | enzyme activity | inhibitor | radiometric | – | IC50 | 9 nM |
| Cc1cc2nc3c(=O)[nH]c(=O)nc-3n(C[C@H](O)[C@H](O)[C@H](O)COP(=O)(O)OP(=O)(O)OC[C@H]3O[C@@H](n4cnc5c(N)ncnc54)[C@H](O)[C@@H]3O)c2cc1C | Heat shock protein beta-1 (HSPB1, Homo sapiens, UniProt P04792) | binding | – | – | lysate | Kd | 159 nM |
| CCCC[C@@H]1NC(=O)[C@H](Cc2ccc(O)cc2)NC(=O)[C@@H]2CCCN2C(=O)[C@H](CC(=O)O)NC(=O)[C@H](C)NC(=O)[C@H](Cc2ccccc2)NC(=O)[C@@H]2CSCCC(=O)N3CN(CN(C3)C(=O)CCSC[C@@H](C(=O)N[C@@H](CNC(=O)CCc3cn(CCOCCOCCOCCOCCOCCOCCOCCOCCOCCOCCOCCOCCC(=O)NCCC(=O)N(C)CC(=O)N(C)CC(=O)N(C)CC(=O)N(C)CC(=O)N(C)CC(=O)N(C)CC(=O)N(C)CC(=O)N(C)CC(=O)N(C)CC(=O)N(C)CC(=O)NCCCC[C@@H]4NC(=O)[C@H](Cc5cccc6ccccc56)NC(=O)[C@@H]5CCCN5C(=O)[C@@H](NC(C)=O)CSCCC(=O)N5CN6CN(C5)C(=O)CCSC[C@H](NC4=O)C(=O)N[C@@H](CCSC)C(=O)N[C@@H](CCCCNC(=N)N)C(=O)N[C@@H](CC(=O)O)C(=O)N[C@@H](Cc4c[nH]c5ccccc45)C(=O)N[C@@H](CO)C(=O)N[C@@H]([C@@H](C)O)C(=O)N4CCC[C@H]4C(=O)N4C[C@H](O)C[C@H]4C(=O)N[C@@H](Cc4c[nH]c5ccccc45)C(=O)N[C@H](C(N)=O)CSCCC6=O)nn3)C(N)=O)NC1=O)C(=O)CCSC[C@H](NC(C)=O)C(=O)N[C@@H](CC(C)(C)C)C(=O)N1CCC[C@H]1C(=O)N[C@@H](CCC(=O)O)C(=O)N[C@H](C)C(=O)N1CCC[C@H]1C(=O)N[C@@H](Cc1ccc(O)cc1)C(=O)N2 | Tumor necrosis factor receptor superfamily member 9 | binding | – | SPR | – | Kd | 5.1 nM |
| Cc1cnc(-c2ccc(-c3ccc(NC(=O)Nc4c(F)cc(F)cc4F)cc3F)c3c2C(=O)NC3)[nH]1 | Myosin-IIIa (MYO3A, Homo sapiens, UniProt Q8NEV4) | binding | – | competition with immobilised ligand | – | Kd | 13 nM |
